Experimental data as given in ChEMBL document CHEMBL1145971, “Design and synthesis of the potent, orally available, brain-penetrable arylpyrazole class of neuropeptide Y5 receptor antagonists” (J Med Chem, 2003).

Key:
[1] = target: T1, Neuropeptide Y receptor type 5 (Homo sapiens, UniProt Q15761); experiment: Inhibition of [125I]PYY binding to human recombinant Neuropeptide Y receptor type 5 in LMtk-cells
T1 sequence (Q15761 whole entry): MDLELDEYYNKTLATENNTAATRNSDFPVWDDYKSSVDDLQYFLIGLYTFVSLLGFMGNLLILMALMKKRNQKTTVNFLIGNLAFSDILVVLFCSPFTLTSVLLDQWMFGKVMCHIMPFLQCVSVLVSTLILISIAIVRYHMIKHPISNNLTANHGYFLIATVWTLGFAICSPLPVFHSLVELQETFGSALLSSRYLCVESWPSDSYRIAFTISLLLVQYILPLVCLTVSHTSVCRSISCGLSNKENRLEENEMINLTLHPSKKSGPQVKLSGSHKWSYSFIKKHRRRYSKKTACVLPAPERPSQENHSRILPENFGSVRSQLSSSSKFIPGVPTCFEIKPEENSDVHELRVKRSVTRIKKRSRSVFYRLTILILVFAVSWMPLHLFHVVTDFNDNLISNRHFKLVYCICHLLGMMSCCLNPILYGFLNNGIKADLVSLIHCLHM
Summary of the method: (§1)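 Radioligand displacement used [125I]PYY on human recombinant Y5 receptors expressed in LMtk- cells. Values are mean ± SE, n = 3.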

[2] = target: T1, Neuropeptide Y receptor type 5; experiment: Inhibition of [125I]PYY binding human recombinant Neuropeptide Y receptor type 5 in LMtk-cells; summary of the method: as §1
[3] = target: T1, Neuropeptide Y receptor type 5; experiment: Antagonistic activity of compound was determined by its ability to inhibit NPY induced [Ca2+]i increases in CHO cells which expressed the recombinant human Neuropeptide Y receptor type 5; assay type: functional, cell-based
Summary of the method: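 Human recombinant Y5 receptor co-expressed with Gqi5 in CHO cells. Cells were stimulated with 100 nM NPY and inhibition of the intracellular Ca2+ rise was measured. IC50 is given as mean ± SE, n = 3.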

[4] = Bioavailability was determined for compound in SD rats when administered perorally at 10 mg/kg; assay type: ADME, organism-based; conditions: Sprague-Dawley, rat, in vivo, po, read-out: Fmean
Summary of the method: (§2)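 Pharmacokinetics in SD rats: intravenous dose 1 mg/kg and oral dose 10 mg/kg. Parameters derived from plasma levels were t1/2, Vdss and CLtot (iv), and t1/2, Tmax, Cmax and F (po).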

[5] = Volume of distribution was determined in SD rats when administered intravenously, at 1 mg/kg compound dosage; assay type: ADME, organism-based; design: dose 1 mg/kg, route intravenous; conditions: Sprague-Dawley, rat, in vivo, iv, read-out: Vdss; summary of the method: as §2
[6] = Half life (10 mg/kg) was determined in SD rats when administered perorally; assay type: ADME, organism-based; conditions: Sprague-Dawley, rat, in vivo, po; summary of the method: as §2
[7] = Half life (1 mg/kg) was determined in SD rats when administered intravenously; assay type: ADME, organism-based; conditions: Sprague-Dawley, rat, in vivo, iv; summary of the method: as §2
[8] = Total body clearance was determined in SD rats when administered intravenously, at 1 mg/kg compound dosage; assay type: ADME, organism-based; design: dose 1 mg/kg, route intravenous; conditions: Sprague-Dawley, rat, in vivo, iv, read-out: CLtotal; summary of the method: as §2
[9] = system: Rattus norvegicus; experiment: Peak plasma concentration was determined for compound in SD rats when administered perorally at 10 mg/kg; assay type: ADME, organism-based; design: dose 10 mg/kg, route oral; conditions: in vivo, po; summary of the method: as §2
[10] = Time required for peak plasma concentration was determined for compound in SD rats when administered perorally at 10 mg/kg; assay type: ADME, organism-based; design: dose 10 mg/kg, route oral; conditions: Sprague-Dawley, rat, po; summary of the method: as §2
[11] = The concentration in brain was determined in SD rats at 2 hr after peroral administration of 10 mg/kg; assay type: ADME, organism-based; design: dose 10 mg/kg, route oral; conditions: Sprague-Dawley, rat, po

Ki [1] [nM]	IC50 [2] [nM]	Compound	other results
450		O=C(Nc1cc(-c2ccccc2Cl)n[nH]1)C1Cc2ccccc2C1	
	> 1000	O=C(Nc1cc(-c2ccc(Cl)cc2)n[nH]1)c1cccc2ccccc12	
	47	O=C(Cc1ccc2ccccc2c1)Nc1cc(-c2ccc(Cl)cc2)n[nH]1	
80		Cc1ccc(-c2cc(NC(=O)C3Cc4ccccc4C3)[nH]n2)cc1	
120		O=C(Nc1cc(-c2cccc(Cl)c2)n[nH]1)C1Cc2ccccc2C1	
62		COc1ccc(-c2cc(NC(=O)C3Cc4ccccc4C3)[nH]n2)cc1	
	> 1000	O=C(Nc1cc(-c2ccc(Cl)cc2)n[nH]1)c1ccccc1	
	443	O=C(CCCc1ccccc1)Nc1cc(-c2ccc(Cl)cc2)n[nH]1	
33		COc1ccc(-c2cc(NC(=O)C3Cc4ccccc4C3)[nH]n2)cc1OC	
	317	O=C(Cc1cccc2ccccc12)Nc1cc(-c2ccc(Cl)cc2)n[nH]1	
92		CC(C)Oc1ccc(-c2cc(NC(=O)C3Cc4ccccc4C3)[nH]n2)cc1	
260		O=C(Nc1cc(-c2ccccc2)[nH]n1)C1Cc2ccccc2C1	
16	16.3	O=C(O)CCc1cccc(CC(=O)Nc2cc(-c3ccc(Cl)cc3)n[nH]2)c1	
8.3		COc1ccc(-c2cc(NC(=O)Cc3ccc4ccccc4c3)[nH]n2)cc1OC	
	> 1000	O=C(CCc1ccccc1)Nc1cc(-c2ccc(Cl)cc2)n[nH]1	
	803	O=C(Cc1ccccc1)Nc1cc(-c2ccc(Cl)cc2)n[nH]1	
	> 1000	O=C(Nc1cc(-c2ccc(Cl)cc2)n[nH]1)c1ccc(-c2ccccc2)cc1	
	> 1000	O=C(Nc1cc(-c2ccc(Cl)cc2)n[nH]1)c1ccc2ccccc2c1	
59		O=C(Nc1cc(-c2ccc(Cl)cc2)n[nH]1)C1Cc2ccccc2C1	
2.8		COc1ccc(-c2cc(NC(=O)C3Cc4ccc5ccccc5c4C3)[nH]n2)cc1OC (racemic)	
10		O=C(Nc1cc(-c2ccncc2)[nH]n1)C1Cc2ccc3ccccc3c2C1 (racemic)	
7.3		CCc1cc(-c2cc(NC(=O)C3Cc4ccc5ccccc5c4C3)[nH]n2)ccn1 (racemic)	
25		CCc1cc(-c2cc(NC(=O)C3Cc4ccc5ccccc5c4C3)[nH]n2)ccn1 (stereo in doubt; (+)-7)	IC50 [3]: 28 nM
3.5		CCc1cc(-c2cc(NC(=O)C3Cc4ccc5ccccc5c4C3)[nH]n2)ccn1 (stereo in doubt; (-)-7)	bioavailability [4]: 70%; Vd [5]: 0.62 L/kg; half-life [6]: 1.9 h; half-life [7]: 0.88 h; clearance [8]: 9.52 mL/min/kg; Cmax [9]: 5000 nM; Tmax [10]: 2 h; concentration at 2 h [11]: 450 nM; IC50 [3]: 14 nM
